Experiments:
CHO [1] = assay: Cytotoxicity in RFC deficient 43-10 cells derived from CHO cells transfected with human RFC cDNA; format: functional, cell-based; conditions: Cricetulus griseus
In short: (§1)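 CHO-derived cells grown in RPMI 1640 medium and exposed continuously to compound for 72 h. Serial dilutions were made in DMSO. Viability was read with a CellTiter-Blue assay. IC50 was taken from dose-response curves over 1 nM to 1 µM.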

CHO [2] = assay: Cytotoxicity against Pro3 cells derived from CHO cells with fully functional reduced folate carrier; format: cell-based; conditions: Cricetulus griseus; in short: as §1
[3] = Half life of hydrolysis rate in phosphate buffer at pH 8.0; format: ADME
In short: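 Prodrug was diluted into 20 mM phosphate buffer, pH 8.0, containing 5% DMSO, with serial dilutions made in the same phosphate. Loss of the parent ester and formation of products were monitored over time by HPLC (UV at 254 and 310 nm). t = 0 is autosampler injection. Ester decay was fit to pseudo-first-order kinetics to give the half-life.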

CHO [4] = assay: Cytotoxicity against R2 mutant cells derived from CHO cells with reduced expression of RFC; format: functional, cell-based; conditions: Cricetulus griseus; in short: as §1
[5] = Half life of hydrolysis rate in RPMI-1640 medium at pH 8.0; format: ADME
In short: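 Prodrug stock was diluted into RPMI-1640 cell medium (pH 8.0) and filtered, and disappearance of the ester was followed by HPLC with UV detection at 254 and 310 nm. t = 0 is the time the autosampler injected the sample. The half-life was determined from the HPLC data.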

SMILES	IC50 (CHO [1]) [nM]	IC50 (CHO [2]) [nM]	half-life [3] [h]	IC50 (CHO [4]) [nM]	half-life [5] [h]
COC(=O)CCC(CP(=O)(O)CCC(NC(=O)c1ccc(N(C)Cc2cnc3nc(N)nc(N)c3n2)cc1)C(=O)OC)C(=O)OC (configuration not stated)	300	500	> 100	> 1000	–
CN(Cc1cnc2nc(N)nc(N)c2n1)c1ccc(C(=O)NC(CCP(=O)(O)CC(CCC(=O)O)C(=O)O)C(=O)O)cc1 (configuration not stated)	> 1000	> 1000	–	> 1000	–
CN(Cc1cnc2nc(N)nc(N)c2n1)c1ccc(C(=O)NC(CCP(=O)(O)CC(CCC(=O)OCOC(=O)C(C)(C)C)C(=O)OCOC(=O)C(C)(C)C)C(=O)OCOC(=O)C(C)(C)C)cc1 (configuration not stated)	250	700	8	350	3
COP(=O)(CCC(NC(=O)c1ccc(N(C)Cc2cnc3nc(N)nc(N)c3n2)cc1)C(=O)OCOC(=O)C(C)(C)C)CC(CCC(=O)OCOC(=O)C(C)(C)C)C(=O)OCOC(=O)C(C)(C)C (configuration not stated)	800	> 1000	3	> 1000	1
